ChEMBL document CHEMBL6182837, “Discovery and biological evaluation of nitrofuranyl-pyrazolopyrimidine hybrid conjugates as potent antimicrobial agents targeting Staphylococcus aureus and methicillin-resistant S. aureus” (RSC Med Chem, 2025)
Values after ≈ are worked out from the molar mass of the structure shown. Active and inactive are the calls of the source. The rule behind the calls is not given here.

What was measured:
Staphylococcus aureus [1] = experiment: Antibacterial activity against Staphylococcus aureus ATCC 29213 incubated for 24 hrs by Alamar blue staining based microdilution method; format: functional
Staphylococcus aureus [2] = experiment: Antibacterial activity against methicillin-resistant Staphylococcus aureus ATCC 15187 incubated for 24 hrs by Alamar blue staining based microdilution method; format: functional
Escherichia coli = experiment: Antibacterial activity against Escherichia coli ATCC 25922 incubated for 24 hrs by Alamar blue staining based microdilution method; format: functional
[3] = Cytotoxicity in human HepG2 cells incubated for 24 hrs by MTT assay; format: toxicity, cell-based
Summary of the method: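 HepG2 cells, 1 × 10^4 per well in DMEM/10% FBS, 24 h attachment; compounds 200 to 0.19 μg ml−1 for 24 h at 37 °C, 5% CO2; MTT 2.5 mg ml−1 for 3 h, formazan in DMSO, OD 570 nm; doxorubicin 10 μM control.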

| Structure (SMILES) | MIC (Staphylococcus aureus [1]) | MIC (Staphylococcus aureus [2]) | MIC (Escherichia coli) | IC50 at 24 h [3] |
| --- | --- | --- | --- | --- |
| CCCc1nn(C)c2c(NCCCCO)nc(-c3ccc([N+](=O)[O-])o3)nc12 | 4 µg/mL (≈ 10.7 µM) | 0.25 µg/mL (≈ 0.668 µM) | inactive | > 50 µg/mL |
| CCCc1nn(C)c2c(NC3CCOCC3)nc(-c3ccc([N+](=O)[O-])o3)nc12 | > 32 µg/mL | > 32 µg/mL | inactive | > 50 µg/mL |
| CCCc1nn(C)c2c(Nc3ccc(F)cc3)nc(-c3ccc([N+](=O)[O-])o3)nc12 | 8 µg/mL (≈ 20.2 µM) | 0.25 µg/mL (≈ 0.631 µM) | inactive | > 50 µg/mL |
| CCCc1nn(C)c2c(NCCO)nc(-c3ccc([N+](=O)[O-])o3)nc12 | > 32 µg/mL | 8 µg/mL (≈ 23.1 µM) | inactive | > 50 µg/mL |
| CCCc1nn(C)c2c(N3CCN(c4cccc(O)c4)CC3)nc(-c3ccc([N+](=O)[O-])o3)nc12 | > 32 µg/mL | > 32 µg/mL | inactive | > 50 µg/mL |
| CCCc1nn(C)c2c(N3CCC(c4ccccc4)CC3)nc(-c3ccc([N+](=O)[O-])o3)nc12 | > 32 µg/mL | > 32 µg/mL | inactive | > 50 µg/mL |
| CCCc1nn(C)c2c(Nc3ccccc3O)nc(-c3ccc([N+](=O)[O-])o3)nc12 | 0.5 µg/mL (≈ 1.27 µM) | 1 µg/mL (≈ 2.54 µM) | inactive | > 50 µg/mL |
| CCCc1nn(C)c2c(N3CCC(=O)CC3)nc(-c3ccc([N+](=O)[O-])o3)nc12 | > 32 µg/mL | 16 µg/mL (≈ 41.6 µM) | inactive | > 50 µg/mL |
| CCCc1nn(C)c2c(NCCCO)nc(-c3ccc([N+](=O)[O-])o3)nc12 | 4 µg/mL (≈ 11.1 µM) | 2 µg/mL (≈ 5.55 µM) | inactive | > 50 µg/mL |
| CCCc1nn(C)c2c(=O)[nH]c(-c3ccc([N+](=O)[O-])o3)nc12 | 8 µg/mL (≈ 26.4 µM) | 8 µg/mL (≈ 26.4 µM) | inactive | > 50 µg/mL |
| CCCc1nn(C)c2c(NCc3cccnc3)nc(-c3ccc([N+](=O)[O-])o3)nc12 | 8 µg/mL (≈ 20.3 µM) | 4 µg/mL (≈ 10.2 µM) | inactive | > 50 µg/mL |
| CCCc1nn(C)c2c(NCCN3CCOCC3)nc(-c3ccc([N+](=O)[O-])o3)nc12 | > 32 µg/mL | > 32 µg/mL | inactive | > 50 µg/mL |
| CCCc1nn(C)c2c(NCc3ccccc3)nc(-c3ccc([N+](=O)[O-])o3)nc12 | > 32 µg/mL | > 32 µg/mL | inactive | > 50 µg/mL |
| CCCc1nn(C)c2c(NCCN3CCCCC3)nc(-c3ccc([N+](=O)[O-])o3)nc12 | > 32 µg/mL | > 32 µg/mL | inactive | > 50 µg/mL |
| CCCc1nn(C)c2c(Nc3ccc(Cl)cc3)nc(-c3ccc([N+](=O)[O-])o3)nc12 | > 32 µg/mL | > 32 µg/mL | inactive | > 50 µg/mL |
| CCCc1nn(C)c2c(NCCCCCO)nc(-c3ccc([N+](=O)[O-])o3)nc12 | 4 µg/mL (≈ 10.3 µM) | 0.5 µg/mL (≈ 1.29 µM) | inactive | 38.1 µg/mL (≈ 98.1 µM) |
| CCCc1nn(C)c2c(Nc3cccc(O)c3)nc(-c3ccc([N+](=O)[O-])o3)nc12 | 4 µg/mL (≈ 10.1 µM) | 1 µg/mL (≈ 2.54 µM) | inactive | > 50 µg/mL |
| CCCc1nn(C)c2c(Nc3cccc(F)c3)nc(-c3ccc([N+](=O)[O-])o3)nc12 | > 32 µg/mL | 4 µg/mL (≈ 10.1 µM) | inactive | 38.9 µg/mL (≈ 98 µM) |
| CCCc1nn(C)c2c(Nc3ccncc3)nc(-c3ccc([N+](=O)[O-])o3)nc12 | 0.5 µg/mL (≈ 1.32 µM) | 4 µg/mL (≈ 10.5 µM) | 4 µg/mL (≈ 10.5 µM) | > 50 µg/mL |

| Structure (SMILES) | MIC (Staphylococcus aureus [1]) | MIC (Staphylococcus aureus [2]) | MIC (Escherichia coli) | IC50 at 24 h [3] |
| --- | --- | --- | --- | --- |
| CCCc1nn(C)c2c(NCc3ccc(OC)cc3)nc(-c3ccc([N+](=O)[O-])o3)nc12 | > 32 µg/mL | > 32 µg/mL | inactive | > 50 µg/mL |
| CCCc1nn(C)c2c(Nc3ccc(Br)cc3)nc(-c3ccc([N+](=O)[O-])o3)nc12 | > 32 µg/mL | > 32 µg/mL | inactive | > 50 µg/mL |
| CCCc1nn(C)c2c(Nc3ccc(OC(F)(F)F)cc3)nc(-c3ccc([N+](=O)[O-])o3)nc12 | > 32 µg/mL | > 32 µg/mL | inactive | > 50 µg/mL |
| CCCc1nn(C)c2c(N3CCC(CO)CC3)nc(-c3ccc([N+](=O)[O-])o3)nc12 | > 32 µg/mL | > 32 µg/mL | inactive | > 50 µg/mL |
| CCCc1nn(C)c2c(Nc3ccc(OC)cc3)nc(-c3ccc([N+](=O)[O-])o3)nc12 | > 32 µg/mL | > 32 µg/mL | inactive | > 50 µg/mL |
| CCCc1nn(C)c2c(N3CCN(C)CC3)nc(-c3ccc([N+](=O)[O-])o3)nc12 | > 32 µg/mL | > 32 µg/mL | inactive | > 50 µg/mL |
| CCCc1nn(C)c2c(N3CCC(O)CC3)nc(-c3ccc([N+](=O)[O-])o3)nc12 | 16 µg/mL (≈ 41.4 µM) | 0.5 µg/mL (≈ 1.29 µM) | inactive | > 50 µg/mL |
| CCCc1nn(C)c2c(NCc3ccncc3)nc(-c3ccc([N+](=O)[O-])o3)nc12 | 1 µg/mL (≈ 2.54 µM) | 1 µg/mL (≈ 2.54 µM) | inactive | > 50 µg/mL |
| CCCc1nn(C)c2c(N3CCCCC3)nc(-c3ccc([N+](=O)[O-])o3)nc12 | > 32 µg/mL | > 32 µg/mL | inactive | > 50 µg/mL |
| CCCc1nn(C)c2c(N3CCN(c4ccncc4)CC3)nc(-c3ccc([N+](=O)[O-])o3)nc12 | 1 µg/mL (≈ 2.23 µM) | 0.25 µg/mL (≈ 0.557 µM) | inactive | > 50 µg/mL |
| CCCc1nn(C)c2c(N3CCC(CCO)CC3)nc(-c3ccc([N+](=O)[O-])o3)nc12 | > 32 µg/mL | > 32 µg/mL | inactive | > 50 µg/mL |
| CCCc1nn(C)c2c(N3CCCC3)nc(-c3ccc([N+](=O)[O-])o3)nc12 | > 32 µg/mL | > 32 µg/mL | inactive | > 50 µg/mL |
| CCCc1nn(C)c2c(N3CCN(c4ccccc4O)CC3)nc(-c3ccc([N+](=O)[O-])o3)nc12 | > 32 µg/mL | > 32 µg/mL | inactive | > 50 µg/mL |
| CCCc1nn(C)c2c(N3CCOCC3)nc(-c3ccc([N+](=O)[O-])o3)nc12 | > 32 µg/mL | > 32 µg/mL | inactive | > 50 µg/mL |
| CCCc1nn(C)c2c(Nc3ccc(C(F)(F)F)cc3)nc(-c3ccc([N+](=O)[O-])o3)nc12 | > 32 µg/mL | > 32 µg/mL | inactive | > 50 µg/mL |
| CCCc1nn(C)c2c(NCCCN3CCOCC3)nc(-c3ccc([N+](=O)[O-])o3)nc12 | > 32 µg/mL | > 32 µg/mL | inactive | > 50 µg/mL |
| CCCc1nn(C)c2c(NCCCCCCO)nc(-c3ccc([N+](=O)[O-])o3)nc12 | 32 µg/mL (≈ 79.5 µM) | 2 µg/mL (≈ 4.97 µM) | inactive | > 50 µg/mL |
| CCCc1nn(C)c2c(NCc3ccc(OC)c(F)c3)nc(-c3ccc([N+](=O)[O-])o3)nc12 | > 32 µg/mL | > 32 µg/mL | inactive | > 50 µg/mL |
